According to ChEMBL document CHEMBL3259718, “Identifying structural determinants of potency for analogs of apelin-13: integration of C-terminal truncation with structure-activity” (Bioorg Med Chem, 2014):
Structures can show the parent of a compound that is named as a salt. Square brackets hold non-standard residues; d marks the D form. Peptide text beside a SMILES is read from it. * marks the point of attachment. hPhe = N[C@@H](CCc1ccccc1)C(=O)O; Nle = CCCC[C@H](N)C(=O)O; Aoc = NCCCCCCCC(=O)O; Tfa = O=C(C(F)(F)F)*

How the values were obtained:
Apelin receptor = target: T1, Apelin receptor (Homo sapiens, UniProt P35414); test: Agonist activity at APJ receptor (unknown origin) expressed in CHO cells co-expressing with Calphaq16 assessed as calcium mobilization; assay type: functional, cell-based
T1 sequence (P35414 whole entry): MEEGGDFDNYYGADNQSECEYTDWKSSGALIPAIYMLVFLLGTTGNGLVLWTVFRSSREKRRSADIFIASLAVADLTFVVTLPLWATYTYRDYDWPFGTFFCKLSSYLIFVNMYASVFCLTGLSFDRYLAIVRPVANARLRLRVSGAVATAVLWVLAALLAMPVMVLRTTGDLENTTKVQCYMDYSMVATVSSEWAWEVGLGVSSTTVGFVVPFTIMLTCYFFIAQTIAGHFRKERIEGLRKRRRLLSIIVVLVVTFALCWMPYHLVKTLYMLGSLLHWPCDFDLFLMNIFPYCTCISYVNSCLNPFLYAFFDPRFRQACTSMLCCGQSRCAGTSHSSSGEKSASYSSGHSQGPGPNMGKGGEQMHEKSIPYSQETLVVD

[1] = Retention time of the compound by HPLC analysis; assay type: physicochemical
How it was run: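 Analytical reverse-phase HPLC on a peptide C18 column with a 5–45% acetonitrile gradient over 30 min. Identity was confirmed by ESI-MS mass.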

[2] = Half life in rat plasma at pH 7.4 by LC-MS/MS analysis; assay type: ADME, cell-free
How it was run: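 Peptide incubated in rat plasma adjusted to pH 7.4 at 37 °C, with DMSO kept below 2.5%. Reactions were stopped with acetonitrile at 0, 2, 5, 15, 30 and 60 min and clarified by centrifugation. Parent remaining was quantified by UPLC-MS/MS using MRM.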

Plasma [3] = test: Drug metabolism in rat plasma assessed as Ac-R-P-Nle-L-A after 15 to 25 mins by ESI-MS analysis; assay type: ADME, cell-free
How it was run: (§1)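 Peptide incubated in rat serum, with aliquots taken over a time course. Samples were run on reverse-phase capillary C18 nano-LC, with mobile phase B rising linearly from 10% to 60% over 55 min at 450 nl/min. Detection was positive-ion nano-ESI Orbitrap MS in data-dependent mode (1 FTMS plus 3 IT-MS/MS cycles, resolution 7500). Fragments were assigned from [M+H]+ masses using peptide ladder predictions.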

Plasma [4] = test: Drug metabolism in rat plasma assessed as Ac-R-P-Nle after 15 to 25 mins by ESI-MS analysis; assay type: ADME, cell-free; how it was run: as §1

EC50 (Apelin receptor; read-out: EC50) [nM]	Retention_time [1] [min]	Compound	also measured
> 3000		H-QRPRLSHKG-NH2	
494	13.08	Ac-KPRLAAKGPL-NH2	
936	11.33	Ac-RPRAAAKGPL-NH2	
31	13.23	Ac-RARLAAKGPL-NH2	
1380	13.2	Ac-APRLSHKGPL-NH2	
8.9	14.15	Ac-RPALAAKGPL-NH2	
		Ac-KGPMPF-OH	EC50 (Apelin receptor; read-out: pEC50 (converted)): > 31600 nM
> 3000	17.23	CC(=O)N[C@@H](CCCCNC(=O)C(F)(F)F)C(=O)N1CCC[C@H]1C(=O)N[C@@H](CCCNC(=N)N)C(=O)N[C@@H](CC(C)C)C(=O)N[C@@H](C)C(=O)N[C@@H](C)C(=O)N[C@@H](CCCCN)C(=O)NCC(=O)N1CCC[C@H]1C(=O)N[C@@H](CC(C)C)C(N)=O (Ac-K(Tfa)PRLAAKGPL-NH2)	
	17.44	CSCC[C@H](NC(=O)[C@@H]1CCCN1C(=O)CNC(=O)[C@H](CCCCN)NC(=O)[C@H](Cc1cnc[nH]1)NC(=O)[C@H](CO)NC(=O)[C@H](CC(C)C)NC(=O)[C@H](CCCNC(=N)N)NC(=O)[C@@H]1CCCN1C(=O)[C@H](CCCNC(=N)N)NC(=O)[C@@H]1CCC(=O)N1)C(=O)N1CCC[C@H]1C(=O)N[C@@H](Cc1ccccc1)C(=O)O	
33	16.79	CCCC[C@H](NC(=O)[C@H](C)NC(=O)[C@H](C)NC(=O)[C@H](CC(C)C)NC(=O)[C@H](CCCC)NC(=O)[C@@H]1CCCN1C(=O)[C@H](CCCNC(=N)N)NC(C)=O)C(=O)NCC(=O)N1CCC[C@H]1C(=O)N[C@@H](CC(C)C)C(N)=O (Ac-RP[Nle]LAA[Nle]GPL-NH2)	half-life [2]: 2 min; Drug metabolism (Plasma [3]): metabolite_detected; Drug metabolism (Plasma [4]): metabolite_detected
539	19.43	CCCC[C@H](NC(=O)[C@@H]1CCCN1C(=O)[C@H](CCCNC(=N)N)NC(C)=O)C(=O)NCCCCCCCC(=O)N[C@@H](C)C(=O)N[C@@H](C)C(=O)N[C@@H](CCCCN)C(=O)NCC(=O)N1CCC[C@H]1C(=O)N[C@@H](CC(C)C)C(N)=O (Ac-RP[Nle][Aoc]AAKGPL-NH2)	
4.7	13.43	Ac-RPRLSHKGPF-NH2	
1.1	13.64	Ac-RPRLAAKGPL-NH2	
		Ac-LSHKGPMPF-OH	EC50 (Apelin receptor; read-out: pEC50 (converted)): > 31600 nM
4.4	11.47	Ac-RPRLSHKGPM-NH2	
> 3000	22	CC(=O)N[C@@H](CCCNC(=N)N)C(=O)N1CCC[C@H]1C(=O)NCCCCCCCC(=O)N[C@@H](CC(C)C)C(=O)N[C@@H](C)C(=O)N[C@@H](C)C(=O)N[C@@H](C)C(=O)NCC(=O)N1CCC[C@H]1C(=O)N[C@@H](CC(C)C)C(N)=O (Ac-RP[Aoc]LAAAGPL-NH2)	
237	12.37	Ac-RPRLAAKGAL-NH2	
2.2	17.64	CCCC[C@H](NC(=O)[C@H](C)NC(=O)[C@H](C)NC(=O)[C@H](CC(C)C)NC(=O)[C@H](CCCCN)NC(=O)[C@@H]1CCCN1C(=O)[C@H](CCCNC(=N)N)NC(C)=O)C(=O)NCC(=O)N1CCC[C@H]1C(=O)N[C@@H](CC(C)C)C(N)=O (Ac-RPKLAA[Nle]GPL-NH2)	
2350		H-QRPRLSHKGP-NH2	
691	10.84	Ac-RPRLSHKGPV-NH2	
1.9	12.43	Ac-RPRLSHKGPL-NH2	
> 3000	15.93	H-QRPRLS-NH2	
637	14.93	Ac-RPRLAAAGPL-NH2	
> 3000	13.49	H-QRPRLSH-NH2	
73	18.37	CCCC[C@H](NC(=O)[C@@H]1CCCN1C(=O)[C@H](CCCNC(=N)N)NC(C)=O)C(=O)N[C@@H](CCc1ccccc1)C(=O)N[C@@H](C)C(=O)N[C@@H](C)C(=O)N[C@@H](CCCCN)C(=O)NCC(=O)N1CCC[C@H]1C(=O)N[C@@H](CC(C)C)C(N)=O (Ac-RP[Nle][hPhe]AAKGPL-NH2)	
44	13.91	Ac-RPKFAAKGPL-NH2	
	13.25	CC(=O)N[C@@H](CCCNC(=N)N)C(=O)N1CCC[C@H]1C(=O)N[C@@H](CCCCN)C(=O)N[C@@H](CC(C)C)C(=O)N[C@@H](C)C(=O)N[C@@H](C)C(=O)N[C@@H](CCCCN)C(=O)NCC(=O)N1CCC[C@@H]1C(=O)N[C@@H](CC(C)C)C(N)=O	EC50 (Apelin receptor; cho, read-out: EC50): 1.7 nM
> 3000	12.94	H-QRPRLSHK-NH2	
3.2	16.64	CCCC[C@H](NC(=O)[C@@H]1CCCN1C(=O)[C@H](CCCNC(=N)N)NC(C)=O)C(=O)N[C@@H](CC(C)C)C(=O)N[C@@H](C)C(=O)N[C@@H](C)C(=O)N[C@@H](CCCCN)C(=O)NCC(=O)N1CCC[C@H]1C(=O)N[C@@H](CC(C)C)C(N)=O (Ac-RP[Nle]LAAKGPL-NH2)	
